In ChEMBL document CHEMBL4477185, “Anacardic Acids from Knema hookeriana as Modulators of Bcl-xL/Bak and Mcl-1/Bid Interactions” (J Nat Prod, 2016):
The source made the active and inactive calls. The rule behind the calls is not given here.

What follows are compounds tested against Bcl-2-like protein 1 (Homo sapiens) (UniProt Q07817) (assay: Binding affinity to Bcl-XL (unknown origin) assessed as effect on protein HN resonances at 1.5 equivalent by HSQC 1H-15N NMR spectroscopy).
How it was run: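 Ligand titration into Bcl-xL, followed by 1H-15N HSQC spectra recorded on an 800 MHz spectrometer with a 5 mm z-gradient TCI cryoprobe.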

Bcl-2-like protein 1 (Homo sapiens), sequence (Q07817 whole entry): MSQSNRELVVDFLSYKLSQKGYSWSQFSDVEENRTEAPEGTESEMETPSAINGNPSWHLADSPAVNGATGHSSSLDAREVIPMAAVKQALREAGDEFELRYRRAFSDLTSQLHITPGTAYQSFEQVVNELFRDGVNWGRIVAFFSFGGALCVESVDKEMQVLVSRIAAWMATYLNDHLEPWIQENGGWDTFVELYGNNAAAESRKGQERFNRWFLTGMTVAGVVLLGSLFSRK

Activity | SMILES
inactive | CCCCCCCCCCCCCc1cccc(O)c1C(=O)O [GINKGOLIC ACID 13:0]

These compounds were tested against T1, BH3-interacting domain death agonist (Homo sapiens) (UniProt P55957) (assay: Binding affinity to Bid (unknown origin) assessed as micelles formation at 0.25 to 5 equivalent by 1H NMR spectra analysis).
T1 sequence (whole entry): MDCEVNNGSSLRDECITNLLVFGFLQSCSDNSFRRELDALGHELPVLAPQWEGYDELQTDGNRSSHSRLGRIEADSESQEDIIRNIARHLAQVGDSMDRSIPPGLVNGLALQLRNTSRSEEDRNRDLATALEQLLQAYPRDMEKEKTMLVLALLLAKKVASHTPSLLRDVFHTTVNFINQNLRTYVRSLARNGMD

SMILES | Activity
CCCCCCCCCCCCCc1cccc(O)c1C(=O)O [GINKGOLIC ACID 13:0] | Dose-dependent effect

Each compound was assayed against Induced myeloid leukemia cell differentiation protein Mcl-1 (Homo sapiens) (UniProt Q07820) (assay: Binding affinity to Mcl-1 (unknown origin) assessed as effect on protein HN resonances at 1.5 equivalent by HSQC 1H-15N NMR spectroscopy).
Induced myeloid leukemia cell differentiation protein Mcl-1 (Homo sapiens), sequence (Q07820 whole entry): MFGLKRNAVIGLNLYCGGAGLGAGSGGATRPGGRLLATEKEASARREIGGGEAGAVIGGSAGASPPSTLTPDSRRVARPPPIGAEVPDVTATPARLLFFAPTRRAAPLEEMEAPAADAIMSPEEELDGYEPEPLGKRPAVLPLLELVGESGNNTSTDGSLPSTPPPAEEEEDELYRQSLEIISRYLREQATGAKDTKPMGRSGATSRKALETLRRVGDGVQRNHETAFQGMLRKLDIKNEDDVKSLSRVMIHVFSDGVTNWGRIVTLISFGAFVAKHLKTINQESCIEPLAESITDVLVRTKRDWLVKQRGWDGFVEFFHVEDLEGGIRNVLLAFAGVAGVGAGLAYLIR

Activity | SMILES
inactive | CCCCCCCCCCCCCc1cccc(O)c1C(=O)O [GINKGOLIC ACID 13:0]

What follows are compounds tested against T1, BH3-interacting domain death agonist (Homo sapiens) (assay: Binding affinity to Bid (unknown origin) assessed as induction of chemical shift perturbations by NMR titration method).

SMILES | Activity
CCCCCCCCCCCCCc1cccc(O)c1C(=O)O [GINKGOLIC ACID 13:0] | Active

Each compound was assayed against Induced myeloid leukemia cell differentiation protein Mcl-1/BH3-interacting domain death agonist (Homo sapiens, UniProt Q07820) (assay: Inhibition of His-tagged Mcl-1/5-carboxyfluorescein-Bid (unknown origin) after 1 hr by fluorescence polarization assay).
Induced myeloid leukemia cell differentiation protein Mcl-1/BH3-interacting domain death agonist, sequence (Q07820 whole entry, one chain of several, the tested form may be a part): as the sequence (Q07820 whole entry) above
Type: protein assay
How it was run: (§1)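 Fluorescence polarization competition: a small molecule competes with a fluorescent-tagged BH3 peptide (Bak for Bcl-xL, Bid for Mcl-1) for binding to the anti-apoptotic protein. Run in triplicate.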

SMILES | Ki [µM]
CCCC/C=C\CCCCCCCc1cc(O)cc(O)c1C(C)=O | > 33
CCCCCCCCCCCc1cccc(O)c1C(=O)O | 0.7
CCCC/C=C\CCCCCCCc1cccc(O)c1 | > 33
CCCCCCCCCc1cccc(O)c1C(=O)O | 17.7
CCCC/C=C\CCCCCCCc1cccc(O)c1C(=O)O | 0.2
CCCCCCCCCCCc1cc(O)cc(O)c1C(C)=O | > 33
CCCCCCCCCCCCCc1cccc(O)c1 | > 33
CCCCCCCCCCCCCc1cccc(O)c1C(=O)O [GINKGOLIC ACID 13:0] | 0.2
O=C(O)c1c(O)cccc1CCCCCCCCc1ccccc1 | 3.7
CCCC/C=C\CCCCCc1cc(O)cc(O)c1C(C)=O | > 33
CCCC/C=C\CCCCCc1cccc(O)c1C(=O)O | 5.8

Each compound was assayed against T1, BH3-interacting domain death agonist (Homo sapiens) (assay: Binding affinity to Bid (unknown origin) at 2 equivalent assessed as interaction at Asp16/Ser17/Met18/Asp19 and Arg20 residues by 2D 1H-1H TOCSY analysis).

SMILES | Activity
CCCCCCCCCCCCCc1cccc(O)c1C(=O)O [GINKGOLIC ACID 13:0] | Active

The compounds below were run against Bcl-xL/BAK (Homo sapiens, UniProt Q07817) (assay: Inhibition of His-tagged Bcl-xL/5-carboxyfluorescein-Bak (unknown origin) after 1 hr by fluorescence polarization assay).
Bcl-xL/BAK, sequence (Q07817 whole entry): as the sequence (Q07817 whole entry) above
Bcl-xL/BAK, sequence (Q16611 whole entry, further chain): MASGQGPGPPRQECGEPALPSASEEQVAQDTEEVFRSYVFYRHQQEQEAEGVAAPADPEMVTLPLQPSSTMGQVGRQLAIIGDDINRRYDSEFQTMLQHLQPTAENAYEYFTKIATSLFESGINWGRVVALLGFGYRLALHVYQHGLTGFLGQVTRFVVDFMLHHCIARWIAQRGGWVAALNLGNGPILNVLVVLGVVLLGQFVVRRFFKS
Type: protein assay
How it was run: as §1

SMILES | Ki [µM]
CC(C)=CCC[C@@H](C)[C@H]1C=C[C@@]2(C(=O)O)[C@H](CC(C)=C[C@@H]2/C=C(\C)C2CCC(C(=O)O)CC2)C1 (some centres undefined) [MEIOGYNIN A] | 2.6
CCCCCCCCCCCc1cccc(O)c1C(=O)O | 1.2
CCCC/C=C\CCCCCCCc1cccc(O)c1 | > 23
CCCCCCCCCc1cccc(O)c1C(=O)O | > 23
CCCC/C=C\CCCCCCCc1cccc(O)c1C(=O)O | 0.3
CCCC/C=C\CCCCCc1cccc(O)c1C(=O)O | 3.2

Next, values leading:

Ki [µM] | SMILES
> 23 | CCCC/C=C\CCCCCCCc1cc(O)cc(O)c1C(C)=O
> 23 | CCCCCCCCCCCc1cc(O)cc(O)c1C(C)=O
> 23 | CCCCCCCCCCCCCc1cccc(O)c1
0.2 | CCCCCCCCCCCCCc1cccc(O)c1C(=O)O [GINKGOLIC ACID 13:0]
16.3 | O=C(O)c1c(O)cccc1CCCCCCCCc1ccccc1
> 23 | CCCC/C=C\CCCCCc1cc(O)cc(O)c1C(C)=O

Each compound was assayed on HCT-116 (assay: Cytotoxicity against human HCT116 cells assessed as decrease in cell viability after 72 hrs by resazurin dye based fluorescence assay).
Type: functional

SMILES | Activity
CCCCCCCCCCCc1cccc(O)c1C(=O)O | inactive
CCCCCCCCCc1cccc(O)c1C(=O)O | inactive
CCCC/C=C\CCCCCCCc1cccc(O)c1C(=O)O | inactive
CCCCCCCCCCCCCc1cccc(O)c1C(=O)O [GINKGOLIC ACID 13:0] | inactive
O=C(O)c1c(O)cccc1CCCCCCCCc1ccccc1 | inactive
CCCC/C=C\CCCCCc1cccc(O)c1C(=O)O | inactive
